We go through seven molecules from ChEMBL document CHEMBL6177979, “Exploring the Phototherapeutic Applications of Mitochondria-Targeted COUPY Photocages of Antitumor Drugs” (J Med Chem, 2025).

Data set [1] in a line: Induction of ROS generation in PBS buffer assessed as increase in superoxide anion radical level by measuring increase in DHR123 fluorescence intensity at 10 uM irradiated with 505 nm 100 mW/cm2 green light for 15 mins by DHR123 probe based analysis.
Data set [2] in a line: Induction of ROS generation in PBS buffer assessed as increase in singlet oxygen by measuring increase in SOSG fluorescence intensity at 10 uM irradiated with green light 505 nm 100 mW/cm2 for 15 mins by SOSG probe based analysis. Format: functional. In outline: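 Cell-free fluorogenic probe test. Compound (10 μM) in PBS with 2% DMSO plus SOSG (5 μM, singlet oxygen) or DHR123 (10 μM, superoxide), irradiated with green LED light (505 ± 35 nm, 100 mW cm–2), with the rise in probe fluorescence followed. Positive references were Rose Bengal (SOSG) and methylene blue (DHR123). Scavenger controls used sodium azide-saturated PBS (singlet oxygen) or tiron-saturated PBS (superoxide).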

Data set [3] is described as follows: Drug accumulation in human HeLa cells assessed as mitochondrial localization at 2 uM incubated for 30 mins by Hoechst 33342 staining based live cell confocal microscopic analysis. Type of data set: ADME. The following applies: 0.5 h. In outline: (§1)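 Live HeLa cells (DMEM, 4.5 g/L glucose, 10% FBS, pen-strep) on glass-bottom dishes; 24 h after seeding, incubated 30 min at 37 °C with compound (1 or 2 μM) in DMEM + 10% FBS. Cells were washed three times with DPBS and imaged at 37 °C, 5% CO2 in phenol-red-free low-glucose DMEM. Excitation 561 nm, emission 570–670 nm. For co-staining, MitoTracker Green FM (0.1 μM) was co-incubated 30 min in nonsupplemented DMEM and excited at 488 nm.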

Data set [4] can be described thus: Phototoxic index, ratio of IC50 for cytotoxicity against human HeLa cells assessed as reduction in cell viability incubated for 2 hrs under dark condition by MTT assay to IC50 for photocytotoxicity in human HeLa cells assessed as reduction in cell viability irradiated with 550 nm 4 mW/cm^-2 green-yellow […] and measured after 48 hrs by MTT assay. Type of data set: toxicity, cell-based. The settings on record: read-out: Ratio IC50. In outline: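 Phototoxic index is dark IC50 divided by light IC50, HeLa MTT assay. Cells had 1 h compound in the dark, then 1 h dark or 550 nm LED (4 mW/cm2 pulsed, 7.2 J cm–2), then 48 h after medium change.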
In general terms: Tetrazolium assays rely on reduction of a dye to a coloured formazan, in cell work by metabolically active cells.

For data set [5], the system named is HeLa. Nature of the data set: Cytotoxicity against human HeLa cells assessed as reduction in cell viability at 100 uM incubated for 2 hrs under dark condition by MTT assay. Type of data set: functional, cell-based. In outline: (§2)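 HeLa or U87-MG cells seeded at 5000/well in DMEM with 10% FBS and 1% penicillin-streptomycin, grown 24 h. Compound added at 0–200 μM final (0.5% DMSO) for 1 h at 37 °C in the dark. Then 1 h dark or 550 nm pulsed LED (4 mW/cm2, 1 min on/1 min off; 7.2 J cm–2). Medium refreshed, 48 h incubation, MTT read-out. IC50 from sigmoidal dose–response curves, n = 3.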

Data set [6] is described as follows: Photophysical property of the compound assessed as fluorescence quantum yield. Format: physicochemical. In outline:
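Fluorescence quantum yield by the comparative method against cresyl violet in ethanol (ΦF 0.54). Optically matched solutions with absorbance below 0.1 at 540 nm excitation. Calculated from integrated emission, absorbance and refractive indexes.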

For data set [7], the system named is HeLa. Nature of the data set: Photocytotoxicity in human HeLa cells assessed as reduction in cell viability irradiated with 550 nm 4 mW/cm^-2 green-yellow LED light for 1 hr and measured after 48 hrs by MTT assay. Format: toxicity, cell-based. The following applies: 49 h. In outline: as §2
Data set [8] in a line: Drug uptake in human HeLa cells assessed as increase in fluorescence intensity at 1 uM incubated for 30 mins by DAPI staining based confocal microscopic analysis. Format: ADME, cell-based. The following applies: 0.5 h. An outline of the steps: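 HeLa cells seeded on glass-bottom dishes in DMEM with 10% FBS. After 24 h, incubated 30 min at 37 °C with compound (1 μM) in supplemented DMEM. Washed three times with DPBS, kept in phenol red-free low-glucose DMEM, imaged live by confocal with 561 nm excitation and 570–670 nm detection.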

Data set [9] is described as follows: Induction of singlet oxygen quantum yield under irradiation with green light 505 nm 100 mW/cm2 by. Type of data set: functional. In outline: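 Singlet oxygen quantum yield measured in air-saturated DCM (bubbled 15 min). DPBF trap at ~1.0 absorbance (50 μM); compound absorbance set to 0.06 at 505 nm. Irradiated with LED at 505 ± 35 nm, 100 mW cm–2.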
The nature of data set [10]: Photocytotoxicity in human U-87 MG cells assessed as reduction in cell viability irradiated with 550 nm 4 mW/cm^-2 green-yellow LED light for […] and measured after 48 hrs by MTT assay. Format: toxicity, cell-based, U-87MG ATCC. An outline of the steps: as §2
Data set [11] has as its system HeLa. Nature of the data set: Photocytotoxicity in human HeLa cells assessed as reduction in cell viability irradiated with 550 nm 4 mW/cm^-2 green-yellow LED light for 1 hr and measured after 48 hrs in presence of 4-PBA by MTT assay. Format: toxicity, cell-based. The following applies: 49 h. In outline: as §2
Data set [12] concerns HeLa. Nature of the data set: Photocytotoxicity in human HeLa cells assessed as reduction in cell viability irradiated with 550 nm 4 mW/cm^-2 green-yellow LED light for 1 hr and measured after 48 hrs in presence of CLB by MTT assay. Format: toxicity, cell-based. The following applies: 49 h. An outline of the steps: as §2
Data set [13] can be described thus: Photoactivation of the compound in PBS/ACN incubated for 2 hrs by RP-HPLC analysis. The settings on record: buffer. In outline: (§3)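 Caged compound (20 μM) with 4-dimethylaminopyridine internal standard (20 μM) in PBS/ACN 8:2 at 37 °C. First held 2 h in the dark for stability, then irradiated with a 470–750 nm LED centred at 530 nm while stirred. Release followed by RP-HPLC with formic acid/water–ACN gradients.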

Data set [14] relates to U-87 MG. Nature of the data set: Cytotoxicity against human U-87 MG cells assessed as reduction in cell viability incubated for 2 hrs under dark condition by resazurin assay. The settings on record: U-87MG ATCC. Format: functional, cell-based.
Data set [15] has as its system U-87 MG. Nature of the data set: Cytotoxicity against human U-87 MG cells assessed as reduction in cell viability incubated for 2 hrs under dark condition by MTT assay. Type of data set: functional, cell-based, U-87MG ATCC. In outline: as §2
A short description of data set [16]: Photoactivation of the compound in PBS/ACN irradiation with visible light at 530 nm 150 mW cm2 incubated for 2 hrs by RP-HPLC analysis. Also on record: dose or concentration left out as unconfirmed. The following applies: buffer. In outline:
as §3

Data set [17] can be described thus: Photochemical property of compound assessed as uncaging quantum yields. Type of data set: physicochemical. In outline:
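Uncaging quantum yields derived from photon flux (DAE actinometry) together with photolysis rate parameters. Photolysis run in PBS/ACN 8:2 at 37 °C under a 530 nm-centred LED.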

Data set [18] is described as follows: Drug localization in lysosome of human HeLa cells at 1 uM incubated for 30 mins by Lysotracker green dye based confocal scanning microscopic analysis. Format: ADME, subcellular. The settings on record: 0.5 h. In outline: (§4)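 HeLa cells incubated with compound (1 μM) for 30 min at 37 °C in nonsupplemented DMEM. LysoTracker Green FM added for the last 5 min and WGA Alexa Fluor 633 for the last 20 min. Cells washed with DPBS and imaged live by confocal at 37 °C: compound excited at 561 nm (570–670 nm), LTG at 488 nm, WGA at 633 nm. Pearson's coefficient from 5 stacks, about 25 cells each.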

Data set [19] can be described thus: Drug localization in mitochondria of human HeLa cells at 1 uM incubated for 30 mins by Mito-tracker green dye based confocal scanning microscopic analysis. Format: ADME. The following applies: 0.5 h. An outline of the steps:
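Cells washed with DPBS and imaged live by confocal at 37 °C with 5% CO2: compound excited at 561 nm (detection 570–670 nm), MTG at 488 nm. Colocalization coefficients from 5 stacks of about 25 cells.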

A short description of data set [20]: Drug accumulation in human HeLa cells assessed as mitochondrial localization at 1 uM incubated for 30 mins by Hoechst 33342 staining based live cell confocal microscopic analysis. Type of data set: ADME. The following applies: 0.5 h. In outline: as §1
Data set [21] in a line: Drug localization in Endosome of human HeLa cells at 1 uM incubated for 30 mins by wheat germ agglutinin alexa fluor 633 probe based analysis. Type of data set: ADME, subcellular. The following applies: 0.5 h. In outline: as §4
Data set [22] can be described thus: Drug localization in lysosome of human HeLa cells at 1 uM incubated for 30 mins by Lysotracker green dye based analysis. Type of data set: ADME, subcellular. The settings on record: 0.5 h. In outline: as §4
Data set [23] in a line: Drug localization in lysosome of human HeLa cells at 1 uM incubated for 30 mins by wheat germ agglutinin alexa fluor 633 probe based analysis. Format: ADME, subcellular. The following applies: 0.5 h. An outline of the steps:
as §4

Data set [24] is described as follows: Drug localization in […] of human HeLa cells at 1 uM incubated for 30 mins by Lysotracker green dye based confocal scanning microscopic analysis. Format: ADME, subcellular. The settings on record: 0.5 h. An outline of the steps:
as §4

What is called IC50 is the concentration that gives 50% inhibition.

Structures are written as SMILES. Active and inactive are the calls of the source. The calls are words filed in the database; no cut-off is given here.

Take `CCCCCC[n+]1ccc(/C(C#N)=C2/C=C(C)c3ccc(N(CC)CC)cc3O2)cc1`: the result in data set [1] and in data set [2] was Active.

As for `CCCCCC[n+]1ccc(/C(C#N)=C2/C=C(C(C)O)c3ccc(N(CC)CC)cc3O2)cc1.[Cl-]` (stereo not drawn), the Drug uptake entry in data set [3] is “Active”. The result in data set [1] and in [2] was Active. Further, in data set [4], the selectivity ratio at 48 h was 40. The IC50 with HeLa [5] was 27.2 µM. For the same molecule, the Activity in data set [6] was 0.26.

On to `CCCCCC[n+]1ccc(/C(C#N)=C2/C=C(C(C)OC(=O)CCCc3ccc(N(CCCl)CCCl)cc3)c3ccc(N(CC)CC)cc3O2)cc1.[Cl-]` (stereo not drawn), for which the Activity entry in the data set on HeLa [7] was “Non-toxic”; in data set [9], below 0.01; with HeLa [11], “Non-toxic”; with HeLa [12], “Non-toxic”; in data set [13], “Active”; in [16], “Active”. Further, the values for the Activity in [6] and in [17] were 0.07 and 1.3e-05, respectively. In addition, the Drug uptake result in [8], in data set [18] and in [19] was “Active” each time. Moreover, in data set [10], the IC50 at 48 h is 0.12 µM. Also, the outcome (in [1]; in the data set on U-87 MG [14]; in data set [2]) was Active. The selectivity ratio at 48 h in [4] was 40. Further, the values for the IC50 in the data set with HeLa [5] and in the data set on U-87 MG [15] were 3.76 µM and 6.72 µM, respectively.

Take `O=C(O)CCCc1ccc(N(CCCl)CCCl)cc1` [CHLORAMBUCIL]: the IC50 in the data set with HeLa [5] is above 100 µM.

As for `CCCCCC[n+]1ccc(/C(C#N)=C2/C=C(C(C)OC(=O)CCCc3ccccc3)c3ccc(N(CC)CC)cc3O2)cc1.[Br-]` (stereo not drawn), the Drug uptake result in [8], in data set [18], in [20] and in data set [19] was “Active” throughout. The Activity in data set [9] is 0.05; in data set [13], “Active”; in data set [16] it was “Active”; in data set [6] it was 0.23; in data set [17], 3.89e-05. Moreover, the outcome in [1] and in [2] was Active. Besides, in [4], the selectivity ratio at 48 h was 131. Moreover, the IC50 in the data set with HeLa [5] came to 3.54 µM.

For the molecule `CCN(CC)c1ccc2c(c1)O/C(=C(/C#N)c1cc[n+](CCC[N+](C)(C)C)cc1)C=C2C(C)OC(=O)CCCc1ccc(N(CCCl)CCCl)cc1.[Cl-].[Cl-]` (stereo not drawn), the Activity entry in the data set on HeLa [7] is “Non-toxic”; in [9] it was below 0.01; in the data set on HeLa [11] it was “Non-toxic”; in the data set with HeLa [12], “Non-toxic”; in data set [13], “Active”; in [16] it was “Active”. Moreover, the Activity in data set [6] stood at 0.09; in [17] it was 1.07e-05. Moreover, the Drug uptake result in data set [8], in data set [21], in [22], in data set [23] and in data set [24] was “Active” throughout. Besides, the result in data set [1] and in data set [2] was Active. Further, the selectivity ratio at 48 h in data set [4] came out at 3.7. Besides, in the data set on HeLa [5], the IC50 worked out at 41 µM.

As to `O=C(O)CCCc1ccccc1`, the IC50 in the data set on HeLa [5] is above 100 µM.
